Results as given in ChEMBL document CHEMBL2016459, “Toll-like receptor (TLR)-7 and -8 modulatory activities of dimeric imidazoquinolines” (J Med Chem, 2012).
Active and inactive are the calls of the source. The calls are words filed in the database; no cut-off is given here.

Assays:
[1] = biological target: Toll-like receptor 3 (Homo sapiens) (UniProt O15455); assay: Agonist activity at human TLR3 HEK-Blue cells assessed as increase in NFkappaB activation by sAP reporter gene assay; format: functional, cell-based
Sequence of Toll-like receptor 3 (Homo sapiens) (O15455 whole entry): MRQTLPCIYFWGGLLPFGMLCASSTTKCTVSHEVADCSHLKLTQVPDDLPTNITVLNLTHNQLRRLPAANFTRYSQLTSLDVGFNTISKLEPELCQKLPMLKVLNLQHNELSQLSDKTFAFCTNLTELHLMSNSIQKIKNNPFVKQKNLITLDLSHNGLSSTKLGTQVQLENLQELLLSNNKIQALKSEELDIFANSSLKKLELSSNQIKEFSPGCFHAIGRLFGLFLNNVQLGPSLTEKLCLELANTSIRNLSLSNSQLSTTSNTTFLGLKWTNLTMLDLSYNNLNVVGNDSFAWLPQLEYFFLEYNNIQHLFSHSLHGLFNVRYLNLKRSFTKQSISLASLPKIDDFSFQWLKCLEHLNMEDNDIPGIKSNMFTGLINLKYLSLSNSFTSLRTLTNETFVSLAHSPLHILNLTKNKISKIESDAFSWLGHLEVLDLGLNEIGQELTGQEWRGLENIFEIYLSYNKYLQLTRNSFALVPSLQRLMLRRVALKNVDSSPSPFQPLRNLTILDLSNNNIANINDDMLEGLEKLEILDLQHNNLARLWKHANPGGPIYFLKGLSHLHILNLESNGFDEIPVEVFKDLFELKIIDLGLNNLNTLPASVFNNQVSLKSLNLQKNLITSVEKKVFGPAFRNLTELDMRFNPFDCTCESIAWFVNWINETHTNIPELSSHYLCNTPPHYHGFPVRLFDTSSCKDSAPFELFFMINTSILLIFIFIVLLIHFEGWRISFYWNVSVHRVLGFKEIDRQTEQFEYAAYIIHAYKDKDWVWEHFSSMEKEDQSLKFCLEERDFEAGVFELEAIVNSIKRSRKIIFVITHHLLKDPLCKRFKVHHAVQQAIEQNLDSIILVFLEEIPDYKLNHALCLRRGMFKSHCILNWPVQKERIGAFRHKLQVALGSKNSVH
In short: (§1)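 HEK293 cells stably transfected with human TLR3, TLR7 or TLR8 plus MD2 and an NF-κB/AP-1-driven secreted alkaline phosphatase reporter (HEK-Blue), kept in selection medium with zeocin and normocin. Cells at ~10^5 cells/ml were grown to confluency and then given graded concentrations of stimuli. Supernatant sAP was read spectrophotometrically at 620 nm with a chromogen in HEK-detection medium.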

Toll-like receptor 7 [2] = biological target: T1, Toll-like receptor 7 (Homo sapiens, UniProt Q9NYK1); assay: Agonist activity at human TLR7 expressed in HEK-Blue cells assessed as increase in NFkappaB activation by sAP reporter gene assay; format: functional, cell-based; in short: as §1
T1 sequence (Q9NYK1 whole entry): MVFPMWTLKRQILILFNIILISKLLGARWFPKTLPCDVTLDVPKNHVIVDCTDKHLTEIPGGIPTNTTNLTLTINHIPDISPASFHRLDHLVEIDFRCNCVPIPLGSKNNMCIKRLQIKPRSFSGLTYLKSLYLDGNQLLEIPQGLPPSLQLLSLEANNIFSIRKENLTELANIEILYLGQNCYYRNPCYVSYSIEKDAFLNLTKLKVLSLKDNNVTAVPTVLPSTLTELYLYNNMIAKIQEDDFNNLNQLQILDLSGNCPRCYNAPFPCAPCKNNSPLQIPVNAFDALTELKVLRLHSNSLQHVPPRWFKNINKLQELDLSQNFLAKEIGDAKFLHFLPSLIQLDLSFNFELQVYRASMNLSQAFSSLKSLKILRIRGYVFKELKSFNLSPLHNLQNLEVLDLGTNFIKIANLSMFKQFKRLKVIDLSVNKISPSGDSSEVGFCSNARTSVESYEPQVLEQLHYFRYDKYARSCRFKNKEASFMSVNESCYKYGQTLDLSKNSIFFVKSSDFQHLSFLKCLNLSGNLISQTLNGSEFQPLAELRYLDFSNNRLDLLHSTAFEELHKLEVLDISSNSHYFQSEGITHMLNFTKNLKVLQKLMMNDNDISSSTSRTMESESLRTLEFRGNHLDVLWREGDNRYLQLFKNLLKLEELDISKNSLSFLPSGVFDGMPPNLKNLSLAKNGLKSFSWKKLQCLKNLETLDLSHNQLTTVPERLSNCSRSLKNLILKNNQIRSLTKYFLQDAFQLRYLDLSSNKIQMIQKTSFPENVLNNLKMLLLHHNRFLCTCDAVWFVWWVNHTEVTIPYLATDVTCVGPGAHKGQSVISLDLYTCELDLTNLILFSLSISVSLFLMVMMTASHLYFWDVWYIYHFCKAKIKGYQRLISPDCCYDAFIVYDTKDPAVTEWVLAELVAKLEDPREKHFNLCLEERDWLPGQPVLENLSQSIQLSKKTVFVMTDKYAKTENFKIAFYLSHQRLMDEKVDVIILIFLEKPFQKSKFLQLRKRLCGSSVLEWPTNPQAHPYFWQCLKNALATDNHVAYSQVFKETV

PBMC = assay: Immunostimulatory activity in human PBMC assessed as induction IFN-alpha production after 12 hrs by ELISA; format: functional, cell-based
In short: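 Healthy-donor PBMCs were prepared by Ficoll-Hypaque gradient and aliquoted at 10⁶ cells. Cells were stimulated 12 h with graded test concentrations. Supernatant was diluted 1:20 and IFN-α measured in triplicate by high-sensitivity human IFN-α ELISA.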

[3] = biological target: T2, Toll-like receptor 7 (Homo sapiens) (UniProt Q9NYK1); assay: (§2) Antagonist activity at TLR7 in human PBMC assessed as inhibition of gardiquimod-induced TNF-alpha release after 12 hrs by bead array assay; format: functional
T2 sequence (whole entry): T1 sequence (Q9NYK1 whole entry)
In short: (§3)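 Human PBMCs from healthy donors, isolated by Ficoll-Hypaque, 10⁶ cells per aliquot. Cells were incubated 12 h with graded test concentrations plus 10 μg/ml gardiquimod. Supernatants were diluted 1:20 and analytes measured in triplicate by cytokine/chemokine bead array. Three independent experiments.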

[4] = biological target: T2, Toll-like receptor 7 (Homo sapiens); assay: (§4) Antagonist activity at TLR7 in human PBMC assessed as inhibition of gardiquimod-induced IL-1beta release after 12 hrs by bead array assay; format: functional; in short: as §3
Toll-like receptor 8 [5] = biological target: T3, Toll-like receptor 8 (Homo sapiens, UniProt Q9NR97); assay: Agonist activity at human TLR8 expressed in HEK-Blue cells assessed as increase in NFkappaB activation by sAP reporter gene assay; format: functional, cell-based; in short: as §1
T3 sequence (Q9NR97 whole entry): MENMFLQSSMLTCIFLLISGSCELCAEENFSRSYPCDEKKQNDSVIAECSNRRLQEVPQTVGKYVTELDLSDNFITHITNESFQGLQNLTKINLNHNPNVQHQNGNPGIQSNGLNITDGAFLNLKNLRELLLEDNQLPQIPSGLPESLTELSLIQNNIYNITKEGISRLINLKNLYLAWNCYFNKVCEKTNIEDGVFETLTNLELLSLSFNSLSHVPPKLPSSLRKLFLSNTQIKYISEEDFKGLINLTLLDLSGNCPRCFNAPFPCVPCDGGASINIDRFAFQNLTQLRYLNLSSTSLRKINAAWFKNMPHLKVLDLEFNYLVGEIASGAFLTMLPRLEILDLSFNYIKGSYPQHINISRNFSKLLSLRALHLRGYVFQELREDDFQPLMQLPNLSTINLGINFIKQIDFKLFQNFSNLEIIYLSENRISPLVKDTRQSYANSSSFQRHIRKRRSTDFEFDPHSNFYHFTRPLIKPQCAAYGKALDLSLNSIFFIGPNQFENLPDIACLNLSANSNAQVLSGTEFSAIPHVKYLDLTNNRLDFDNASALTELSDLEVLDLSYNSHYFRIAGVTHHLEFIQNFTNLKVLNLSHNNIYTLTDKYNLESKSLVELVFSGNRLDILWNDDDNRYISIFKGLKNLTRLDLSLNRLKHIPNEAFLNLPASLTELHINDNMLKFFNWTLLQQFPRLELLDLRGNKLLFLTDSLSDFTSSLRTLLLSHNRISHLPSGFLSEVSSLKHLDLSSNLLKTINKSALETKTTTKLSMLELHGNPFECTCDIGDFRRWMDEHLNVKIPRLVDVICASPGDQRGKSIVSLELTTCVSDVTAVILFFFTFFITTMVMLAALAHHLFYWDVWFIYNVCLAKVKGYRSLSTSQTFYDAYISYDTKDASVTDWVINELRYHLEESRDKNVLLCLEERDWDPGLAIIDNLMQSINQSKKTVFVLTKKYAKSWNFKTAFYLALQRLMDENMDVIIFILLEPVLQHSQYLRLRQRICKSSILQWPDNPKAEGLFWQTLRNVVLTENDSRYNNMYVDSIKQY

Toll-like receptor 7 [6] = biological target: T1, Toll-like receptor 7; assay: Antagonist activity at TLR7 in human PBMC assessed as inhibition of gardiquimod-induced IL-8 release after 12 hrs by bead array assay; format: functional; in short: as §3
Toll-like receptor 8 [7] = biological target: T3, Toll-like receptor 8; assay: Antagonist activity at TLR8 in human PBMC assessed as inhibition of CL075-TNF-alpha release after 12 hrs by bead array assay; format: functional
In short: (§5)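 Ficoll-Hypaque-isolated healthy-donor PBMCs (10⁶ cells) were exposed 12 h to graded test concentrations together with 10 μg/ml CL075. Supernatants were diluted 1:20 and each cytokine or chemokine assayed in triplicate by bead array. Three independent experiments.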

Toll-like receptor 8 [8] = biological target: T3, Toll-like receptor 8; assay: Antagonist activity at TLR8 in human PBMC assessed as inhibition of CL075-induced IL-6 release after 12 hrs by bead array assay; format: functional; in short: as §5
Toll-like receptor 8 [9] = biological target: T3, Toll-like receptor 8; assay: Antagonist activity at TLR8 in human PBMC assessed as inhibition of CL075-induced IL-8 release after 12 hrs by bead array assay; format: functional; in short: as §5
Toll-like receptor 7 [10] = biological target: T1, Toll-like receptor 7; assay: Antagonist activity at TLR7 in human PBMC assessed as inhibition of gardiquimod-induced IL-6 release after 12 hrs by bead array assay; format: functional; in short: as §3
Toll-like receptor 7 [11] = biological target: T1, Toll-like receptor 7; assay: as §2; format: functional; in short: as §3
Toll-like receptor 7 [12] = biological target: T1, Toll-like receptor 7; assay: as §4; format: functional; in short: as §3
Toll-like receptor 7 [13] = biological target: T1, Toll-like receptor 7; assay: Antagonist activity at TLR7 in human PBMC assessed as inhibition of gardiquimod-induced CXCL10 release after 12 hrs by bead array assay; format: functional; in short: as §3
Toll-like receptor 7 [14] = biological target: T1, Toll-like receptor 7; assay: Antagonist activity at TLR7 in human PBMC assessed as inhibition of gardiquimod-induced CCL2 release after 12 hrs by bead array assay; format: functional; in short: as §3
Toll-like receptor 8 [15] = biological target: T3, Toll-like receptor 8; assay: Antagonist activity at TLR8 in human PBMC assessed as inhibition of CL075-induced IL-1beta release after 12 hrs by bead array assay; format: functional; in short: as §5
Toll-like receptor 8 [16] = biological target: T3, Toll-like receptor 8; assay: Antagonist activity at TLR8 in human PBMC assessed as inhibition of CL075-induced CXCL10 release after 12 hrs by bead array assay; format: functional; in short: as §5
Toll-like receptor 8 [17] = biological target: T3, Toll-like receptor 8; assay: Antagonist activity at TLR8 in human PBMC assessed as inhibition of CL075-induced CCL2 release after 12 hrs by bead array assay; format: functional; in short: as §5
[18] = biological target: T4, Toll-like receptor 8 (Homo sapiens) (UniProt Q9NR97); assay: Inhibition of human TLR8 expressed in HEK-Blue cells by schild plot analysis
T4 sequence (whole entry): T3 sequence (Q9NR97 whole entry)

Row | SMILES | Activity [1] | EC50 (Toll-like receptor 7 [2]) | other results
1 | CCCCc1nc2c(N)nc3ccc([N+](=O)[O-])cc3c2n1Cc1ccc(CN)cc1 | inactive | 560 nM | –
2 | CCCCc1nc2c(NCCCCCCCCCCNc3nc4ccccc4c4c3nc(CCCC)n4Cc3ccccc3)nc3ccccc3c2n1Cc1ccccc1 | inactive | 3000 nM | –
3 | CCCCc1nc2c(NCCCCCCCCCCCCNc3nc4ccccc4c4c3nc(CCCC)n4Cc3ccccc3)nc3ccccc3c2n1Cc1ccccc1 | inactive | 1420 nM | Activity (PBMC): Dose-dependent effect
4 | CCCCc1nc2c(N)nc3ccc(NC(=O)CCCCCCCCCCC(=O)Nc4ccc5nc(N)c6nc(CCCC)n(Cc7ccc(CN)cc7)c6c5c4)cc3c2n1Cc1ccc(CN)cc1 | inactive | 5400 nM | –
5 | Nc1nc2ccccc2c2c1nc(CCCCCCCCCCc1nc3c(N)nc4ccccc4c3n1Cc1ccccc1)n2Cc1ccccc1 | inactive | – | –
6 | CCCCc1nc2c(N)nc3ccc(NC(=O)CCCCCCC(=O)Nc4ccc5nc(N)c6nc(CCCC)n(Cc7ccc(CN)cc7)c6c5c4)cc3c2n1Cc1ccc(CN)cc1 | inactive | 4020 nM | –
7 | Nc1nc2ccccc2c2c1nc(CCCCc1nc3c(N)nc4ccccc4c3n1Cc1ccccc1)n2Cc1ccccc1 | inactive | – | –
8 | Nc1nc2ccccc2c2c1nc(CCCCCCc1nc3c(N)nc4ccccc4c3n1Cc1ccccc1)n2Cc1ccccc1 | inactive | – | –
9 | CCCCc1nc2c(NCCCCCCCCNc3nc4ccccc4c4c3nc(CCCC)n4Cc3ccccc3)nc3ccccc3c2n1Cc1ccccc1 | inactive | 560 nM | –
10 | CCCCc1nc2c(N)nc3ccccc3c2n1Cc1ccc(CNC(=O)CCCCC(=O)NCc2ccc(Cn3c(CCCC)nc4c(N)nc5ccccc5c43)cc2)cc1 | inactive | 110 nM | Activity (PBMC): Dose-dependent effect
11 | CCCCc1nc2c(N)nc3ccc(NC(=O)CCCCC(=O)Nc4ccc5nc(N)c6nc(CCCC)n(Cc7ccc(CN)cc7)c6c5c4)cc3c2n1Cc1ccc(CN)cc1 | inactive | 7240 nM | Activity (PBMC): Dose-dependent effect
12 | CCN(CC)CCCC(C)Nc1ccnc2cc(Cl)ccc12 (centres undefined) | – | – | inhibition [3]: Active; inhibition [4]: Active
13 | CCCCc1nc2c(N)nc3ccccc3c2n1Cc1ccc(CNC(=O)CCCCCCCCCCC(=O)NCc2ccc(Cn3c(CCCC)nc4c(N)nc5ccccc5c43)cc2)cc1 | inactive | 170 nM | EC50 (Toll-like receptor 8 [5]): 4.78 µM; Activity (PBMC): Dose-dependent effect
14 | CCCCc1nc2c(NCCCCNc3nc4ccccc4c4c3nc(CCCC)n4Cc3ccccc3)nc3ccccc3c2n1Cc1ccccc1 | inactive | 2050 nM | –
15 | CCCCc1nc2c(N)nc3ccccc3c2n1Cc1ccc(CNC(=O)CCCCCCC(=O)NCc2ccc(Cn3c(CCCC)nc4c(N)nc5ccccc5c43)cc2)cc1 | inactive | 240 nM | Activity (PBMC): Dose-dependent effect
16 | CCCCc1nc2c(N)nc3ccc(N)cc3c2n1Cc1ccc(CN)cc1 | inactive | 450 nM | –
17 | Nc1nc2ccccc2c2c1nc(CCCc1nc3c(N)nc4ccccc4c3n1Cc1ccccc1)n2Cc1ccccc1 | inactive | – | IC50 (Toll-like receptor 7 [6]): 50 nM; IC50 (Toll-like receptor 8 [7]): 50 nM; IC50 (Toll-like receptor 8 [8]): 50 nM; IC50 (Toll-like receptor 8 [9]): 50 nM; IC50 (Toll-like receptor 7 [10]): 50 nM; IC50 (Toll-like receptor 7 [11]): 50 nM; IC50 (Toll-like receptor 7 [12]): 50 nM; IC50 (Toll-like receptor 7 [13]): 50 nM; IC50 (Toll-like receptor 7 [14]): 50 nM; IC50 (Toll-like receptor 8 [15]): 50 nM; IC50 (Toll-like receptor 8 [16]): 50 nM; IC50 (Toll-like receptor 8 [17]): 50 nM; inhibition [18]: Active
